Test results from ChEMBL document CHEMBL1138738, “Synthesis, in vitro pharmacology, structure-activity relationships, and pharmacokinetics of 3-alkoxy-2-amino-6-fluorobicyclo[3.1.0]hexane-2,6-dicarboxylic acid derivatives as potent and selective group II metabotropic glutamate receptor antagonists” (J Med Chem, 2004).

Assays:
[1] = Half-life in rat upon oral dose of 30 mg/kg; format: ADME, organism-based; parameters: dose 30 mg/kg, route oral; conditions: in vivo
How it was run: (§1)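 Fasted rats were dosed orally at 3, 10 or 30 mg/kg. Plasma concentration-time profiles were measured by LC/ESI-MS/MS. Cmax, Tmax, elimination half-life and AUCinf were derived per dose group and reported as mean ± deviation.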

[2] = target: T1, Metabotropic glutamate receptor 2 (Rattus norvegicus, UniProt P31421); test: Effective concentration for agonistic activity towards metabotropic glutamate receptor 2 of rat expressed in CHO cells; format: functional, cell-based
T1 sequence (P31421 whole entry): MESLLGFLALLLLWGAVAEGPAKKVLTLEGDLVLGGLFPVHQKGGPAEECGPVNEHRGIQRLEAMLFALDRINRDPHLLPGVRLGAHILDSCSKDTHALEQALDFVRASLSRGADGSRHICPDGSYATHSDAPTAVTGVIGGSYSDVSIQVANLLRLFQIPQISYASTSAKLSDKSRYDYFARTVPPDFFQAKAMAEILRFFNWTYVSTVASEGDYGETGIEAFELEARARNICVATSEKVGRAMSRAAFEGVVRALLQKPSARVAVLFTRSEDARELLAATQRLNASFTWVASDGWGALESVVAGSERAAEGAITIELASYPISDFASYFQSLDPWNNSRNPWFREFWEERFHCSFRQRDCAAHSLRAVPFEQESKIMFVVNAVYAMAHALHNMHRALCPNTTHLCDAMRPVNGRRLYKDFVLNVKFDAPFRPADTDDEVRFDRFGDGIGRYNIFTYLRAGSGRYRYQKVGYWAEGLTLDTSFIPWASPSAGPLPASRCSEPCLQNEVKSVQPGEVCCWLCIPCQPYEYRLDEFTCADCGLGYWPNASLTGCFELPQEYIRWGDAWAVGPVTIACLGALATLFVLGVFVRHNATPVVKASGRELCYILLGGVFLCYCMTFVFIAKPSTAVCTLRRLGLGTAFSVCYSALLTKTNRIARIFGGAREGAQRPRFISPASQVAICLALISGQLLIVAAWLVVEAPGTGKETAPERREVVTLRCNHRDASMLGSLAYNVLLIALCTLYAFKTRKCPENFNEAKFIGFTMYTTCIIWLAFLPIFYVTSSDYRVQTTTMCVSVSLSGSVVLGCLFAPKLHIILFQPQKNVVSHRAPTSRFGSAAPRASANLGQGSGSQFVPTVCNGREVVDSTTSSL

[3] = target: T1, Metabotropic glutamate receptor 2; test: Concentration required to inhibit metabotropic glutamate receptor 2 activity of rat expressed in CHO cells; format: cell-based
[4] = Concentration of compound in brain of rat after 6 hr of oral dose 10 mg/kg; format: ADME, organism-based; parameters: dose 10 mg/kg, route oral
How it was run: (§2)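 Rats given a single peroral dose of 10 mg/kg. Plasma and cerebrum were sampled at 1, 3, 6 and 24 h. Concentrations were measured by LC/ESI-MS/MS using an internal standard. Detection limits were 1 ng/mL in plasma and 1.5 ng/g in brain. Tmax, Cmax, terminal half-life (lambda z) and predicted AUCinf were derived from the mean time-course levels.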

[5] = Peak plasma concentration in rats upon oral dose of 3 mg/kg; format: ADME, organism-based; parameters: dose 3 mg/kg, route oral; conditions: rat; how it was run: as §1
[6] = Peak plasma concentration in rats upon oral dose of 10 mg/kg; format: ADME, organism-based; parameters: dose 10 mg/kg, route oral; conditions: rat; how it was run: as §1
[7] = Peak plasma concentration in rats upon oral dose of 30 mg/kg; format: ADME, organism-based; parameters: dose 30 mg/kg, route oral; conditions: rat; how it was run: as §1
[8] = Peak plasma concentration in rat brain upon oral dose of 10 mg/kg; format: ADME, organism-based; parameters: dose 10 mg/kg, route oral; how it was run: as §2
[9] = Peak plasma concentration in rat plasma upon oral dose of 10 mg/kg; format: ADME, organism-based; parameters: dose 10 mg/kg, route oral; how it was run: as §2
[10] = Half-life in rat brain upon oral dose of 10 mg/kg; format: ADME, organism-based; parameters: dose 10 mg/kg, route oral; how it was run: as §2
[11] = Half-life in rat plasma upon oral dose of 10 mg/kg; format: ADME, organism-based; parameters: dose 10 mg/kg, route oral; how it was run: as §2
[12] = Concentration of compound in brain of rat after 24 hr of oral dose 10 mg/kg; format: ADME, organism-based; parameters: dose 10 mg/kg, route oral; how it was run: as §2
[13] = Concentration of compound in plasma of rat after 1 hr of oral dose 10 mg/kg; format: ADME, organism-based; parameters: dose 10 mg/kg, route oral; how it was run: as §2
[14] = Concentration of compound in plasma of rat after 3h of oral dose 10 mg/kg; format: ADME, organism-based; parameters: dose 10 mg/kg, route oral; how it was run: as §2
[15] = Concentration of compound in plasma of rat after 6 hr of oral dose 10 mg/kg; format: ADME, organism-based; parameters: dose 10 mg/kg, route oral; how it was run: as §2
[16] = Concentration of compound in plasma of rat after 24 hr of oral dose 10 mg/kg; format: ADME, organism-based; parameters: dose 10 mg/kg, route oral; how it was run: as §2
[17] = target: T1, Metabotropic glutamate receptor 2; test: Binding affinity towards metabotropic glutamate receptor 2 of rat expressed in CHO cells was determined by using [3H]MGS-0008; format: cell-based
[18] = target: Metabotropic glutamate receptor 3 (Rattus norvegicus, UniProt P31422); test: Binding affinity towards metabotropic glutamate receptor 3 of rat expressed in CHO cells was determined by using [3H]MGS-0008; format: cell-based
Metabotropic glutamate receptor 3, sequence (P31422 whole entry): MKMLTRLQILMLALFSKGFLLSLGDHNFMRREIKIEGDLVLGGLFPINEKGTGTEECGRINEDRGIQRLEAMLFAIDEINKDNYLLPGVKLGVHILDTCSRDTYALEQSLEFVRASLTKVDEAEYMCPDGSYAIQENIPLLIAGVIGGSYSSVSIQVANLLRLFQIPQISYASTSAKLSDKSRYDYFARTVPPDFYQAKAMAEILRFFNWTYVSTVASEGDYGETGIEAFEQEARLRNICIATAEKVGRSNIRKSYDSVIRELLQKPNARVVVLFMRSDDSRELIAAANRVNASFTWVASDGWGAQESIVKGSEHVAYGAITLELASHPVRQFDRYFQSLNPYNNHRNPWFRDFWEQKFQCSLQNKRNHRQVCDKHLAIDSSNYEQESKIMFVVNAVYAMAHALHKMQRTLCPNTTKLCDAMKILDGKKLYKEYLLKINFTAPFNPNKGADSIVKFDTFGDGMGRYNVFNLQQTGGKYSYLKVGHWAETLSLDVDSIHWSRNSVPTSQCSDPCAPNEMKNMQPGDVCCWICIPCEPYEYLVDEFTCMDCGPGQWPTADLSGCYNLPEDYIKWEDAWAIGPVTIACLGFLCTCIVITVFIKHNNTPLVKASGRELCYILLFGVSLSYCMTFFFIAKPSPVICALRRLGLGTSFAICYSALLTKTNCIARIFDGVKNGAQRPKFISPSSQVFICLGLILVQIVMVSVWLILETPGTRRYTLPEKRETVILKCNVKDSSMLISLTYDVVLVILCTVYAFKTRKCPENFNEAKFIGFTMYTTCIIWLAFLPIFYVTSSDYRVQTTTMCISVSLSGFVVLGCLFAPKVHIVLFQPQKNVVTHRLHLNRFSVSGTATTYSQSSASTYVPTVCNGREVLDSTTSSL

[19] = Maximum time required to achieve peak plasma concentration upon oral dose of 3 mg/kg to rats; format: ADME, organism-based; parameters: dose 3 mg/kg, route oral; conditions: rat; how it was run: as §1
[20] = Maximum time required to achieve peak plasma concentration upon oral dose of 10 mg/kg to rats; format: ADME, organism-based; parameters: dose 10 mg/kg, route oral; conditions: rat; how it was run: as §1
[21] = Maximum time required to achieve peak plasma concentration upon oral dose of 30 mg/kg to rats; format: ADME, organism-based; parameters: dose 30 mg/kg, route oral; conditions: rat; how it was run: as §1
[22] = Maximum time required to achieve peak plasma concentration in rat brain upon oral dose of 10 mg/kg; format: ADME, organism-based; parameters: dose 10 mg/kg, route oral; how it was run: as §2
[23] = Maximum time required to achieve peak plasma concentration in rat plasma upon oral dose of 10 mg/kg; format: ADME, organism-based; parameters: dose 10 mg/kg, route oral; how it was run: as §2
[24] = Half-life in rat upon oral dose of 3 mg/kg; format: ADME, organism-based; parameters: dose 3 mg/kg, route oral; conditions: in vivo; how it was run: as §1
[25] = Half-life in rat upon oral dose of 10 mg/kg; format: ADME, organism-based; parameters: dose 10 mg/kg, route oral; conditions: in vivo; how it was run: as §1
[26] = Concentration of compound in brain of rat after 1 hr of oral dose 10 mg/kg; format: ADME, organism-based; parameters: dose 10 mg/kg, route oral; how it was run: as §2
[27] = Concentration of compound in brain of rat after 3h of oral dose 10 mg/kg; format: ADME, organism-based; parameters: dose 10 mg/kg, route oral; how it was run: as §2

| SMILES | half-life [1] [h] | concentration at 6 h [4] [ng/mL] | Cmax [5] [ng/mL] | Cmax [6] [ng/mL] | Cmax [7] [ng/mL] | Cmax [8] [ng/mL] | Cmax [9] [ng/mL] | half-life [11] [h] | concentration at 1 h [13] [ng/mL] | concentration at 3 h [14] [ng/mL] | concentration at 6 h [15] [ng/mL] | Ki [17] [nM] | Ki [18] [nM] | Tmax [19] [h] | Tmax [20] [h] | Tmax [21] [h] | Tmax [22] [h] | Tmax [23] [h] | half-life [24] [h] | half-life [25] [h] | other results |
| --- | --- | --- | --- | --- | --- | --- | --- | --- | --- | --- | --- | --- | --- | --- | --- | --- | --- | --- | --- | --- | --- |
| CC[C@@H](O[C@@H]1C[C@@H]2[C@H]([C@]1(N)C(=O)O)[C@@]2(F)C(=O)O)c1ccc(Cl)c(Cl)c1 | – | – | – | – | – | – | – | – | – | – | – | 1.61 | – | – | – | – | – | – | – | – | – |
| N[C@]1(C(=O)O)[C@H]2[C@@H](C[C@H]1OCc1ccc3ccccc3c1)[C@]2(F)C(=O)O | 2.93 | 8.72 | 65.9 | 374 | 965 | 8.72 | 252 | 2.9 | 121 | 252 | 210 | – | 5.43 | 4 | 2.7 | 2.7 | 6 | 3 | 3.66 | 2.74 | IC50 [3]: 22.7 nM; concentration at 1 h [26]: 1.42 ng/mL; concentration at 3 h [27]: 3.64 ng/mL; half-life [10]: 7.1 h; concentration at 24 h [12]: 0.25 ng/mL; concentration at 24 h [16]: 2.2 ng/mL |
| C[C@H](O[C@@H]1C[C@@H]2[C@H]([C@]1(N)C(=O)O)[C@@]2(F)C(=O)O)c1ccc(Cl)c(Cl)c1 | – | – | – | – | – | – | – | – | – | – | – | 5.81 | – | – | – | – | – | – | – | – | – |

The remaining compounds from weak to strong by Ki [17], led by results:

| half-life [1] [h] | concentration at 6 h [4] [ng/mL] | Cmax [5] [ng/mL] | Cmax [6] [ng/mL] | Cmax [7] [ng/mL] | Cmax [8] [ng/mL] | Cmax [9] [ng/mL] | half-life [11] [h] | concentration at 1 h [13] [ng/mL] | concentration at 3 h [14] [ng/mL] | concentration at 6 h [15] [ng/mL] | Ki [17] [nM] | Ki [18] [nM] | Tmax [19] [h] | Tmax [20] [h] | Tmax [21] [h] | Tmax [22] [h] | Tmax [23] [h] | half-life [24] [h] | half-life [25] [h] | SMILES | other results |
| --- | --- | --- | --- | --- | --- | --- | --- | --- | --- | --- | --- | --- | --- | --- | --- | --- | --- | --- | --- | --- | --- |
| – | – | – | – | – | – | – | – | – | – | – | 4.35 | – | – | – | – | – | – | – | – | N[C@]1(C(=O)O)[C@H]2[C@@H](C[C@H]1OCc1cccc(Cl)c1Cl)[C@]2(F)C(=O)O | – |
| – | – | – | – | – | – | – | – | – | – | – | 4.02 | – | – | – | – | – | – | – | – | N[C@]1(C(=O)O)[C@H]2[C@@H](C[C@H]1OCc1ccc(Cl)c(F)c1)[C@]2(F)C(=O)O | – |
| 3.28 | 3.39 | 76.6 | 272 | 651 | 3.66 | 225 | 2.5 | 176 | 225 | 98.2 | 3.17 | 4.77 | 1.3 | 2.3 | 2.7 | 3 | 3 | 1.67 | 3.75 | N[C@]1(C(=O)O)[C@H]2[C@@H](C[C@H]1OCc1ccc(Cl)cc1)[C@]2(F)C(=O)O | EC50 [2]: > 100000 nM; concentration at 1 h [26]: 2.51 ng/mL; concentration at 3 h [27]: 3.66 ng/mL |
| 3.63 | 2.04 | 25 | 85.1 | 312 | 2.04 | 61.3 | 2.8 | 61.3 | 37.6 | 23.1 | 2.58 | 3.93 | 0.7 | 1.8 | 1 | 6 | 1 | 1.62 | 2.2 | N[C@]1(C(=O)O)[C@H]2[C@@H](C[C@H]1OC(c1ccccc1)c1ccccc1)[C@]2(F)C(=O)O | EC50 [2]: > 100000 nM; IC50 [3]: 24.4 nM; half-life [10]: 9 h; concentration at 24 h [12]: 0.51 ng/mL; concentration at 24 h [16]: 0.2 ng/mL |
| 3.62 | 2.4 | 82.3 | 297 | 635 | 3.11 | 213 | 2.8 | 213 | 179 | 41.1 | 2.27 | 3 | 1.3 | 1.7 | 1.2 | 3 | 1 | 3.47 | 1.78 | N[C@]1(C(=O)O)[C@H]2[C@@H](C[C@H]1OCc1ccc(F)c(F)c1)[C@]2(F)C(=O)O | EC50 [2]: > 100000 nM; IC50 [3]: 40.8 nM; concentration at 1 h [26]: 3.06 ng/mL; concentration at 3 h [27]: 3.11 ng/mL; half-life [10]: 19.5 h; concentration at 24 h [12]: 1.39 ng/mL; concentration at 24 h [16]: 0.8 ng/mL |
